One test relates to PBPs, including PBP4. The note with it: background statement, no reference given; cited from earlier work.
Test [1] deals with AmpC β-lactamase production. Conditions: background statement, no reference given; cited from earlier work.
In the next test the test system is P. aeruginosa PBP4. Format: biochemical. In short, it runs like this:
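His-tagged P. aeruginosa PBP4 (residues 23–476) was expressed in E. coli Lemo21(DE3), passed twice over a chelating column and dialysed into 50 mM Tris pH 7.6, 0.5 M NaCl. It was used within 5 days and quantified by A280 (ε 62 005 M–1cm–1). Synthetic substrate at 0.125–5 mM was reacted in 50 mM Tris, 0.1 M NaCl, pH 7.6, 25 °C. After 30 min, one volume of 0.2% TFA was added. D-Ala-loss products were quantified by C18 HPLC against an internal standard to give steady-state kcat and Km.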

For `CO[C@@]1(NC(=O)Cc2cccs2)C(=O)N2C(C(=O)O)=C(COC(N)=O)CS[C@@H]21` [cefoxitin], in the test on PBPs, including PBP4, the PBP inhibition result is on record as “inhibits PBPs, including PBP4”. In test [1], the “AmpC β-lactamase induction” value is “a high inducer of AmpC β-lactamase production”.
As for “NAM-L-Ala-D-γ-Glu-meso-DAP-D-Ala-D-Ala [Compound 18]”, in the test with P. aeruginosa PBP4 (18 vs 19, pH 7.6, 25 °C), the “kcat comparison in words” value was “slightly higher than for 19”. Besides, the turnover product entry with P. aeruginosa PBP4 (PBP4, t = 30 min, LC/MS TIC, comparison with authentic synthetic 31) was “This new peak was proven to be compound 31”.

(Values after publication PMC4304477 (Journal of the American Chemical Society, 2014).)
